Data set [1] concerns Plasmodium falciparum. The data set can be described thus: Antiplasmodial activity against chloroquine-resistant Plasmodium falciparum FCR3 infected in human erythrocytes assessed as parasite growth inhibition. The following applies: FCR-3/Gambia, Erythrocyte. Type of data set: functional, organism-based.
Data set [2] concerns Plasmodium falciparum. Put plainly: Antiplasmodial activity against chloroquine-resistant Plasmodium falciparum K1 infected in human erythrocytes assessed as parasite growth inhibition. Format: functional, organism-based. The settings on record: K1, Erythrocyte.
Data set [3] in a line: Selectivity index, ratio of EC50 for human HepG2 cells to EC50 for antiplasmodial activity against multidrug-resistant Plasmodium falciparum Dd2 infected in human A-positive erythrocytes. Type of data set: toxicity, cell-based. The settings on record: read-out: Ratio EC50.
The next data set concerns HepG2. Put plainly: Cytotoxicity against human HepG2 cells assessed as decrease in cell viability measured after 48 hrs by MTS assay. Type of data set: cell-based. The settings on record: HepG2, 48 h. In short, it runs like this:
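After 48 h at 37 °C and 5% CO2, MTS was added for 4 h and absorbance read at 490 nm. Values were normalized to Triton X-100-lysed wells (0% growth) and untreated wells. EC50 is the mean of triplicate experiments.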
Background: Tetrazolium assays rely on reduction of a dye to a coloured formazan, in cell work by metabolically active cells.

Data set [4] concerns Plasmodium falciparum. Put plainly: Antiplasmodial activity against multidrug-resistant Plasmodium falciparum Dd2 infected in human A-positive erythrocytes assessed as reduction in parasitemia incubated for 72 hrs by fluorescence-based SYBR-Green-1 assay. The following applies: Dd2, Erythrocyte. Type of data set: functional, organism-based.
Data set [5] has as its system Plasmodium falciparum. The data set can be described thus: Antiplasmodial activity against Plasmodium falciparum assessed as parasite growth inhibition. Format: functional.

Values after ≈ are worked out from the molar mass of the structure shown. Where a SMILES comes first, the peptide text is derived from it. [ ]: non-standard residue; d: D form. The star is where a group is joined. X1 = CC(C)C[C@@H](C[N+]1=C2CCCN2CCC1)N*; Pip = O=C(O)[C@@H]1CCCCN1; Iva = CC[C@](C)(N)C(=O)O; Aib = CC(C)(N)C(=O)O; βAla = NCCC(=O)O Some results are limits rather than exact numbers.

With `CCCCCCC/C=C\CCCCCCCC(=O)N[C@H](C(=O)N1C[C@H](C)C[C@H]1C(=O)N[C@H](C(=O)N[C@@H](CC(N)=O)C(=O)N[C@@H](C)[C@H]1N[C@@H](CO)[C@H](O)[C@@H](CCCCCCCCCCCCC)O1)C(C)C)[C@@H](C)O`, the EC50 in the data set on Plasmodium falciparum [1] and in the data set with Plasmodium falciparum [2] was 0.15 µM throughout.
Consider `CCCCCCC/C=C\CCCCCCCC(=O)N[C@H](C(=O)N1C[C@H](C)C[C@H]1C(=O)N[C@H](C(=O)N[C@@H](CC(N)=O)C(N)=O)C(C)C)[C@@H](C)O` (HELM PEPTIDE1{[CCCCCCC/C=C\CCCCCCCC(=O)[*:2]].T.[C[C@@H]1C[C@@H](C(=O)[*:2])N([*:1])C1].V.N.[am]}$$$$V2.0), for which the EC50 in the data set with Plasmodium falciparum [1] and with Plasmodium falciparum [2] was 0.15 µM each time.
For `CC(=O)NC(C)(C)C(=O)N[C@@H](C)C(=O)N[C@@H](C)C(=O)N[C@@H](C)C(=O)NC(C)(C)C(=O)NC(C)(C)C(=O)N[C@@H](CCC(N)=O)C(=O)NC(C)(C)C(=O)N[C@@H](CC(C)C)C(=O)NC(C)(C)C(=O)NCC(=O)N[C@@H](CC(C)C)C(=O)NC(C)(C)C(=O)N1CCC[C@H]1C(=O)N[C@H](C(=O)NC(C)(C)C(=O)NC(C)(C)C(=O)N[C@@H](CCC(N)=O)C(=O)N[C@@H](CCC(N)=O)C(=O)N[C@H](CO)Cc1ccccc1)C(C)C` (HELM PEPTIDE1{[ac].[Aib].A.A.A.[Aib].[Aib].Q.[Aib].L.[Aib].G.L.[Aib].P.V.[Aib].[Aib].Q.Q.[OC[C@H](Cc1ccccc1)N[*:1]]}$$$$V2.0), in data set [3], the selectivity ratio was found to be 18. Also, the EC50 (in general, the concentration giving half of the maximal effect) in the data set on HepG2 is 5.77 µM; in the data set on Plasmodium falciparum [4], 0.32 µM.
On the same counts, the results for `CC(=O)NC(C)(C)C(=O)N[C@@H](C)C(=O)N[C@@H](C)C(=O)N[C@@H](C)C(=O)NC(C)(C)C(=O)NC(C)(C)C(=O)N[C@@H](CCC(N)=O)C(=O)NC(C)(C)C(=O)N[C@H](C(=O)NC(C)(C)C(=O)NCC(=O)N[C@@H](CC(C)C)C(=O)NC(C)(C)C(=O)N1CCC[C@H]1C(=O)N[C@H](C(=O)NC(C)(C)C(=O)NC(C)(C)C(=O)N[C@@H](CCC(N)=O)C(=O)N[C@@H](CCC(N)=O)C(=O)N[C@H](CO)Cc1ccccc1)C(C)C)C(C)C` (HELM PEPTIDE1{[ac].[Aib].A.A.A.[Aib].[Aib].Q.[Aib].V.[Aib].G.L.[Aib].P.V.[Aib].[Aib].Q.Q.[OC[C@H](Cc1ccccc1)N[*:1]]}$$$$V2.0) are 17, 9.28 µM and 0.56 µM.
On to `CC[C@H](C)[C@H](NC(=O)[C@H](CC(C)C)NC(=O)[C@H](CC(N)=O)NC(=O)C(C)(C)NC(C)=O)C(=O)NC(C)(C)C(=O)N1CCC[C@H]1C(=O)N[C@](C)(CC)C(=O)N[C@@H](CC(C)C)C(=O)NC(C)(C)C(=O)N1CCC[C@H]1C(=O)N[C@H](CO)CC(C)C` (HELM PEPTIDE1{[ac].[Aib].N.L.I.[Aib].P.[CC[C@@](C)(N[*:1])C(=O)[*:2]].L.[Aib].P.[CC(C)C[C@@H](CO)N[*:1]]}$$$$V2.0), for which the selectivity ratio in data set [3] is over 35. Moreover, the results for the EC50 with HepG2 and with Plasmodium falciparum [4] were over 25 µM and 0.72 µM, respectively.
For the compound `CC[C@H](C)[C@H](NC(=O)[C@H](C)NC(=O)[C@@H]1CCCN1C(=O)C(C)(C)NC(=O)[C@H](CC(C)C)NC(=O)[C@H](CC(N)=O)NC(=O)C(C)(C)NC(C)=O)C(=O)NC(C)(C)C(=O)N1CCC[C@H]1C(=O)NC(C)(C)C(=O)N[C@@H](CC(C)C)C(=O)NC(C)(C)C(=O)N1CCC[C@H]1C(=O)N[C@H](CO)CC(C)C` (HELM PEPTIDE1{[ac].[Aib].N.L.[Aib].P.A.I.[Aib].P.[Aib].L.[Aib].P.[CC(C)C[C@@H](CO)N[*:1]]}$$$$V2.0), the selectivity ratio in data set [3] is over 60. Moreover, the EC50 in the data set on HepG2 was over 25 µM; in the data set with Plasmodium falciparum [4], 0.42 µM.
Take `CC[C@H](C)[C@H](NC(=O)[C@H](CO)NC(=O)[C@@H]1CCCN1C(=O)C(C)(C)NC(=O)[C@H](CC(C)C)NC(=O)[C@H](CC(N)=O)NC(=O)C(C)(C)NC(C)=O)C(=O)NC(C)(C)C(=O)N1CCC[C@H]1C(=O)NC(C)(C)C(=O)N[C@@H](CC(C)C)C(=O)NC(C)(C)C(=O)N1CCC[C@H]1C(=O)N[C@H](CO)CC(C)C` (HELM PEPTIDE1{[ac].[Aib].N.L.[Aib].P.S.I.[Aib].P.[Aib].L.[Aib].P.[CC(C)C[C@@H](CO)N[*:1]]}$$$$V2.0): the selectivity ratio in data set [3] was over 40. Besides, the figures for the EC50 with HepG2 and with Plasmodium falciparum [4] were over 25 µM and 0.63 µM, respectively.
`CC(=O)NC(C)(C)C(=O)N[C@@H](CC(N)=O)C(=O)N[C@@H](CC(C)C)C(=O)NC(C)(C)C(=O)N1CCC[C@H]1C(=O)N[C@@H](CO)C(=O)N[C@H](C(=O)NC(C)(C)C(=O)N1CCC[C@H]1C(=O)NC(C)(C)C(=O)N[C@@H](CC(C)C)C(=O)NC(C)(C)C(=O)N1CCC[C@H]1C(=O)N[C@H](CO)CC(C)C)C(C)C` (HELM PEPTIDE1{[ac].[Aib].N.L.[Aib].P.S.V.[Aib].P.[Aib].L.[Aib].P.[CC(C)C[C@@H](CO)N[*:1]]}$$$$V2.0): the selectivity ratio in data set [3] was over 35. Further, the 50% effective concentration (EC50) in the data set with HepG2 is over 25 µM; with Plasmodium falciparum [4] it was 0.71 µM.
On the same counts, the results for `CC[C@@](C)(NC(=O)[C@@H]1CCCN1C(=O)C(C)(C)NC(=O)[C@@H](NC(=O)[C@H](CO)NC(=O)[C@@H]1CCCN1C(=O)C(C)(C)NC(=O)[C@H](CC(C)C)NC(=O)[C@H](CC(N)=O)NC(=O)C(C)(C)NC(C)=O)C(C)C)C(=O)N[C@@H](CC(C)C)C(=O)NC(C)(C)C(=O)N1CCC[C@H]1C(=O)N[C@H](CO)CC(C)C` (HELM PEPTIDE1{[ac].[Aib].N.L.[Aib].P.S.V.[Aib].P.[CC[C@@](C)(N[*:1])C(=O)[*:2]].L.[Aib].P.[CC(C)C[C@@H](CO)N[*:1]]}$$$$V2.0) are over 45, over 25 µM and 0.56 µM.
Regarding `CCC(=O)CCCCC[C@@H]1NC(=O)[C@H]2CCCCN2C(=O)[C@H]([C@@H](C)CC)NC(=O)[C@H](Cc2cn(OC)c3ccccc23)NC1=O` [APICIDIN], the MIC (commonly the lowest concentration found to suppress growth) in the data set with Plasmodium falciparum [5] was found to be 0.19 µM (≈ 0.119 µg/mL).
Regarding `CC[C@](C)(NC(=O)[C@H](CC(C)C)NC(=O)[C@H](C)NC(=O)C(C)(C)NC(=O)[C@@H]1CCCCN1C(=O)C(C)(C)NC(=O)C(C)(C)NC(=O)CNC(=O)CCNC(=O)[C@H](CC(C)C)NC(=O)C(C)(C)NC(=O)[C@](C)(CC)NC(=O)[C@@H]1CCCCN1C(=O)C(C)(C)NC(=O)[C@@H]1CCCCN1C(C)=O)C(=O)N[C@@H](CC(C)C)C[N+]1=C2CCCN2CCC1` [EFRAPEPTIN G] (Ac-[Pip][Aib][Pip][Iva][Aib]L[βAla]G[Aib][Aib][Pip][Aib]AL[Iva]-X1), in data set [3], the selectivity ratio was over 54. In addition, the figures for the EC50 in the data set on HepG2 and with Plasmodium falciparum [4] were over 25 µM and 0.46 µM, respectively.

Values taken from ChEMBL document CHEMBL4811229, “Leveraging Peptaibol Biosynthetic Promiscuity for Next-Generation Antiplasmodial Therapeutics” (J Nat Prod, 2021).
